{"data": "Measured values pooled from the literature", "cell line": "HEK293", "read-out": "cell growth or viability", "note": "Lines come from different studies, so protocols differ."}
{"SMILES": "COC1=CC2=[N+](C)CCc3c[nH]c(c32)C1=O", "method": "MTT", "time": "72 h", "measurement": "CC50", "result": "12.5 µM"}
{"SMILES": "O=C(Nc1cccc(C(F)(F)F)c1)c1cccc(C(F)(F)F)c1", "method": "resazurin", "time": "48 h", "measurement": "CC50", "result": "15.6 µM"}
{"SMILES": "Cc1ccc(Cn2cc(C(=O)N/N=C/c3ccc([N+](=O)[O-])s3)c(=O)c3cc(Cl)c(Cl)cc32)cc1", "method": "resazurin", "time": "48 h", "measurement": "CC50", "result": "> 20 µM"}
{"SMILES": "O=C(Nc1ccc(Cl)c(Cl)c1)c1cccc(C(F)(F)F)c1", "method": "resazurin", "time": "48 h", "measurement": "CC50", "result": "10.1 µM"}
{"SMILES": "COc1ccc2c(c1)c(=O)c(C(=O)NN)cn2Cc1ccccc1", "method": "resazurin", "time": "48 h", "measurement": "CC50", "result": "> 20 µM"}
{"SMILES": "NC1=CC2=NCCc3c[nH]c(c32)C1=O", "method": "MTT", "time": "72 h", "measurement": "CC50", "result": "0.1 µM"}
{"SMILES": "NNC(=O)c1cn(Cc2ccccc2)c2ccc(Oc3ccccc3)cc2c1=O", "method": "resazurin", "time": "48 h", "measurement": "CC50", "result": "> 20 µM"}
{"SMILES": "CCCc1cc(=O)oc2cc(OCc3cc(=O)c(O)co3)ccc12", "method": "CCK-8", "concentration": "12 µM", "time": "24 h", "measurement": "viability", "result": "97.9%"}
{"SMILES": "O=C(Nc1ccc(C(F)(F)F)nn1)c1cccc(C(F)(F)F)c1", "method": "resazurin", "time": "48 h", "measurement": "CC50", "result": "> 20 µM"}
{"SMILES": "Cn1cc2c3c1C(=O)C(NCCc1ccc(O)cc1)=CC3=[N+](C)CC2", "method": "MTT", "time": "72 h", "measurement": "CC50", "result": "0.23 µM"}
{"SMILES": "O=C(Nc1ccc(Br)nn1)c1cccc(F)c1", "method": "resazurin", "time": "48 h", "measurement": "CC50", "result": "> 20 µM"}
{"SMILES": "O=C1C(NCCc2ccc(O)cc2)=CC2=NCCc3c[nH]c1c32", "method": "MTT", "time": "72 h", "measurement": "CC50", "result": "3 µM"}
{"SMILES": "Cc1ccc(Cn2cc(C(=O)N/N=C/c3ccc([N+](=O)[O-])o3)c(=O)c3cc([N+](=O)[O-])ccc32)cc1", "method": "resazurin", "time": "48 h", "measurement": "CC50", "result": "> 20 µM"}
{"SMILES": "O=C1C=C2NCCc3c[nH]c(c32)C1=O", "method": "MTT", "time": "72 h", "measurement": "CC50", "result": "50 µM"}
{"SMILES": "O=C(Nc1cccc([N+](=O)[O-])c1)c1ccccc1", "method": "resazurin", "time": "48 h", "measurement": "CC50", "result": "> 20 µM"}
